# Test results from ChEMBL document CHEMBL4152278 (Eur J Med Chem, 2018).
# The source made the active and inactive calls.
# Columns and labels:
# [1] = Cytotoxicity against MDCK cells after 48 hrs by CellTiter96 aqueous non-radioactive cell proliferation assay; assay type: cell-based, Canis lupus familiaris; details: dog
# Influenza A virus [2] = test: Antiviral activity against Influenza A virus (A/WSN/1933(H1N1)) infected in MDCK cells expressing wild type neuraminidase assessed as protection against virus-induced cytopathic effect after 48 hrs by CellTiter96 aqueous non-radioactive cell proliferation assay; assay type: functional, organism-based
# Procedure, shortened: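 Virus at 100 TCID50 was premixed with inhibitor at varied concentrations, then added to MDCK cells (1×10^5 cells/mL). Cells were held 48 h at 37 °C under 5% CO2. Cytopathic effect was read as MTS absorbance at 490 nm after 15 min. EC50 was taken from a curve fit of percent CPE versus concentration.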
# [3] = Half life in borate buffer at pH 9.1 by HPLC method; assay type: physicochemical
# Procedure, shortened: (§1)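 A 20 mM DMSO stock was diluted to 1 mM in buffer (50 mM HCl/KCl pH 1.3, acetate pH 4.1, phosphate pH 7.4 at 50 or 10 mM, borate pH 9.1, glycine pH 9.2), rat plasma or […]. Mixtures were shaken at 1000 rpm, 37 °C, and sampled over time for reversed-phase HPLC (214 or 254 nm). Half-life came from a pseudo-first-order fit; remaining parent was assessed at 96 h. Three runs for ZA derivatives, single for GOC derivatives.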
# [4] = Metabolic stability in […] assessed as parent compound remaining after 96 hrs by HPLC method; assay type: ADME, cell-free, Oryctolagus cuniculus; details: rabbit, plasma; read-out: Stability
# [5] = Half life in rabbit plasma by HPLC method; assay type: ADME, cell-free, Oryctolagus cuniculus; procedure, shortened: as §1
# [6] = Half life in HCl/KCl solution at pH 1.3 by HPLC method; assay type: physicochemical; procedure, shortened: as §1
# [7] = Half life in 10 mM phosphate buffer at pH 7.4 by HPLC method; assay type: physicochemical; procedure, shortened: as §1
# [8] = Half life in 50 mM phosphate buffer at pH 7.4 by HPLC method; assay type: physicochemical; procedure, shortened: as §1
# [9] = Half life in glycine buffer at pH 9.2 by HPLC method; assay type: physicochemical; procedure, shortened: as §1
# [10] = Chemical stability in HCl/KCl solution at pH 1.3 assessed as parent compound remaining after 96 hrs by HPLC method; assay type: physicochemical; details: read-out: Stability; procedure, shortened: as §1
# Influenza A virus [11] = test: Antiviral activity against Influenza A virus (A/WSN/1933(H1N1)) infected in BALB/c mouse assessed as increase in mouse survival rate at 1.2 umol/kg/day administered intranasally for 5 days and measured at day 21 relative to control; assay type: functional, organism-based
# Influenza A virus [12] = test: Antiviral activity against Influenza A virus (A/WSN/1933(H1N1)) infected in BALB/c mouse assessed as protection against virus-induced infection at 48 umol/kg/day administered via oral gavage for 5 days; assay type: functional, organism-based
# Procedure, shortened: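 Female BALB/c mice (4–5 weeks old), 10 per group. Drug was given by oral gavage twice daily for 5 days at 48 μmol/kg/day. Intranasal challenge with 10 MLD50 of A/WSN/1933 (H1N1) 4 h after the first dose. PBS placebo on the same schedule. Survival was observed daily and compared by log-rank (Mantel–Cox) test.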
# [13] = Drug uptake in MDCK cells at 100 uM after 48 hrs by LC-MS analysis; assay type: ADME, cell-based, Canis lupus familiaris; details: dog
# Procedure, shortened: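 MDCK cells (2.5×10^6, grown overnight) were exposed to compound at 100 µM final in 2% FBS medium for 48 h, with a DMSO mock. Cells were washed, lysed in RIPA, methanol-precipitated at −80 °C and filtered (10 kDa cutoff). Parent and hydrolysis product were quantified by LC–MS/MS against calibration curves (0.03–300 µM) spiked into mock lysate.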
# Influenza A virus [14] = test: Antiviral activity against Influenza A virus (A/WSN/1933(H1N1)) infected in BALB/c mouse assessed as mouse survival rate at 1.2 umol/kg/day administered intranasally for 5 days and measured at day 21 relative to control; assay type: functional; details: inhaled or nasal
# [15] = Half life in rat plasma by HPLC method; assay type: ADME, cell-free; procedure, shortened: as §1
# [16] = Chemical stability in acetate buffer at pH 4.1 assessed as parent compound remaining after 96 hrs by HPLC method; assay type: physicochemical; details: read-out: Stability; procedure, shortened: as §1
# Influenza A virus [17] = test: Antiviral activity against Influenza A virus (A/WSN/1933(H1N1)) infected in BALB/c mouse assessed as increase in mouse survival rate at 2.4 umol/kg/day administered intranasally for 5 days and measured at day 21 relative to control; assay type: functional, organism-based
# Procedure, shortened: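 Female BALB/c mice (4–5 weeks old), 10 per group. Drug was given by intranasal instillation twice daily for 5 days at 2.4 μmol/kg/day, with half the dose at each administration. Mice were infected intranasally with 10 MLD50 of A/WSN/1933 (H1N1) under zoletil anaesthesia, 4 h after the first dose. PBS placebo on the same schedule. Survival was followed daily and curves compared by log-rank test.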
# [18] = Half life in acetate buffer at pH 4.1 by HPLC method; assay type: physicochemical; procedure, shortened: as §1
# [19] = Half life in human serum at 16 mg; assay type: ADME, organism-based
compound,measurement,setting,value
CCC(CC)O[C@@H]1C=C(C(=O)O)C[C@H](N)[C@H]1NC(C)=O [OSELTAMIVIR CARBOXYLATE],CC50 at 48 h,[1],> 100000 nM
same,EC50,Influenza A virus [2],16 nM
CCC(CC)O[C@@H]1C=C(C(=O)O)C[C@H](N/C(N)=N/C(=O)[C@@H](C)c2ccc3cc(OC)ccc3c2)[C@H]1NC(C)=O,half-life,[3],76.7 h
same,remaining at 96 h,[4],76%
same,half-life,[5],> 96 h
same,half-life,[6],> 96 h
same,half-life,[7],69.7 h
same,half-life,[8],64.9 h
same,half-life,[9],81.4 h
same,CC50 at 48 h,[1],> 100000 nM
same,EC50,Influenza A virus [2],2 nM
same,remaining at 96 h,[10],> 75%
CCC(CC)O[C@@H]1C=C(P(=O)(O)O)C[C@H](NC(=N)N)[C@H]1NC(C)=O,EC50,Influenza A virus [2],3.8 nM
CC(=O)N[C@H]1[C@H]([C@H](O)[C@H](O)CO)OC(C(=O)O)=C[C@@H]1NC(=N)N [ZANAMIVIR],Activity,Influenza A virus [11],Active
same,EC50,Influenza A virus [2],27 nM
CCCCCCCC(=O)/N=C(\N)N[C@H]1CC(C(=O)O)=C[C@@H](OC(CC)CC)[C@@H]1NC(C)=O,half-life,[3],18.1 h
same,remaining at 96 h,[4],55%
same,Activity,Influenza A virus [12],Active
same,half-life,[5],96 h
same,half-life,[6],> 96 h
same,half-life,[9],22.4 h
same,CC50 at 48 h,[1],> 100000 nM
same,EC50,Influenza A virus [2],1 nM
same,remaining at 96 h,[10],> 75%
same,Drug uptake,[13],1225 nM
CCOC(=O)C1=C[C@@H](OC(CC)CC)[C@H](NC(C)=O)[C@@H](N)C1,Activity,Influenza A virus [12],Active
COc1ccc2cc([C@H](C)C(=O)/N=C(\N)N[C@H]3C=C(C(=O)O)O[C@@H]([C@H](O)[C@H](O)CO)[C@@H]3NC(C)=O)ccc2c1,half-life,[7],67.2 h
same,survival at 1.2 µmol/kg,Influenza A virus [14],70%
same,half-life,[15],67.7 h
same,CC50 at 48 h,[1],> 100000 nM
same,EC50,Influenza A virus [2],140 nM
CCCCCCCC(=O)/N=C(\N)N[C@H]1C=C(C(=O)O)O[C@@H]([C@H](O)[C@H](O)CO)[C@@H]1NC(C)=O,half-life,[3],26.1 h
same,remaining at 96 h,[16],> 75%
same,Activity,Influenza A virus [17],Active
same,half-life,[18],> 96 h
same,half-life,[6],> 96 h
same,half-life,[7],56.8 h
same,survival at 1.2 µmol/kg,Influenza A virus [14],100%
same,half-life,[8],39.2 h
same,half-life,[15],29.5 h
same,CC50 at 48 h,[1],> 100000 nM
same,EC50,Influenza A virus [2],90 nM
same,remaining at 96 h,[10],> 75%
CC(=O)N[C@H]1[C@H]([C@H](O)[C@H](O)CO)OC(C(=O)O)=C[C@@H]1N=C(N)N [ZANAMIVIR],half-life,[19],2 to 5 h
same,CC50 at 48 h,[1],> 100000 nM
CCC(CC)O[C@@H]1C=C(P(=O)(O)O)C[C@H](N/C(N)=N/C(=O)CSc2ccc3ccccc3c2)[C@H]1NC(C)=O,EC50,Influenza A virus [2],0.8 nM
CCC(CC)O[C@@H]1C=C(C(=O)O)C[C@H](NC(=N)N)[C@H]1NC(C)=O,CC50 at 48 h,[1],> 100000 nM
same,EC50,Influenza A virus [2],7 nM
